Assay results of several laboratories.
Lines come from different studies, so protocols differ.
Read-out: cell growth or viability

SMILES | cell line | assay | setting | IC50 [µM]
COc1cc(/C=C/C(=O)/C=C/c2c(C)nn(-c3ccccc3)c2Cl)cc(OC)c1O | LLC-PK1 | MTT | 72 h | 12.9
Cc1cc(Nc2ncc(Cl)c(Nc3ccccc3S(=O)(=O)C(C)C)n2)c(OC(C)C)cc1C1CCNCC1 | RD | – | 72 h | 2.18
Cn1nnc2c(C(N)=O)ncn2c1=O | U-118-MG | resazurin | 7 days | 322
CCN(CC)CCNC(=O)c1c(C)[nH]c(/C=C2\C(=O)Nc3ccc(F)cc32)c1C | Swiss-3T3 | – | 72 h | 4.43
COc1cc(N2CCC(N3CCN(C)CC3)CC2)ccc1Nc1ncc(Cl)c(Nc2ccccc2S(=O)(=O)C(C)C)n1 | RD | – | 72 h | 0.25
CN1C(=O)c2cc(C(N)=O)nc3c(N)c(Cl)c(N)c1c23 | HCC44 | – | – | 15.3
Cc1cccc(-n2ncc(Br)c(Br)c2=O)c1 | NCI-H2122 | resazurin | 96 h | 1.26
CCOc1cc(OCC)cc(C(=O)O[C@@H]2CN3Cc4c(cc5c(c4OC)OCO5)[C@@]24C=C[C@H](OC)C[C@@H]34)c1 | A2780 | WST-1 | – | 7.8
CCSC(=O)c1ncn2c(=O)n(C)nnc12 | U-118-MG | resazurin | 7 days | 165
CNC(=O)c1cc(Oc2ccc(NC(=O)Nc3ccc(Cl)c(C(F)(F)F)c3)cc2)ccn1 | Swiss-3T3 | SRB | – | 0.427
COc1ccc(-c2nn(-c3ccc(S(C)(=O)=O)cc3)cc2C=N/N=c2\[nH]c(-c3ccc([N+](=O)[O-])cc3)cs2)cc1 | F180 | MTT | 48 h | 28.5
CCCCN(CCCC)C(=O)c1ncn2c(=O)n(C)nnc12 | U-118-MG | resazurin | 7 days | 62
CC(C)c1cc(C(=O)N2Cc3ccccc3C2)c(O)c2nc[nH]c12 | UMUC3 | ATP luminescence | 72 h | 53
CC(=O)O[C@H]1C(=O)[C@@]2(C)[C@H]([C@H](OC(=O)c3ccccc3)[C@]3(O)C[C@H](OC(=O)[C@H](O)[C@@H](NC(=O)c4ccccc4)c4ccccc4)C(C)=C1C3(C)C)[C@]1(OC(C)=O)CO[C@@H]1C[C@@H]2O | LLC-PK1 | MTT | 72 h | 0.73
COc1cc([C@@H]2c3cc4c(cc3[C@@H](O[C@@H]3O[C@@H]5CO[C@@H](C)O[C@H]5[C@H](O)[C@H]3O)[C@H]3COC(=O)[C@H]23)OCO4)cc(OC)c1O | Caco-2 | MTS | 72 h | 14
CC(C)c1cc(C(=O)N2Cc3ccccc3C2)c(O)c2c1C(=O)C(F)C2 (centres unmarked) | UMUC3 | ATP luminescence | 72 h | 69.9
O=Cc1ccc(CO)o1 | RD | WST-1 | 48 h | 60.6
Cc1cc(-c2nc(C(=O)Nc3cc4oc(N5CCOCC5)nc4nc3N3CC[C@@H](O)C3)co2)ccn1 | SU-DHL-4 | – | 5 days | > 10
CC(C)c1cc(C(=O)N2Cc3ccccc3C2)c(O)c2cc[nH]c12 | UMUC3 | ATP luminescence | 72 h | > 100
CC(C)C[C@H](NC(=O)[C@H](Cc1ccccc1)NC(=O)c1cnccn1)B(O)O | U-118-MG | ATP luminescence | – | 0.0075
Cn1nnc2c(C(N)=O)ncn2c1=O | U-118-MG | MTT | 72 h | 944
COc1cc(/C=C/C(=O)/C=C/c2c(C)nn(-c3cccc([N+](=O)[O-])c3)c2Cl)cc(OC)c1OC | LLC-PK1 | MTT | 72 h | 5.93
COc1cccc2c1C(=O)c1c(O)c3c(c(O)c1C2=O)C[C@@](O)(C(=O)CO)C[C@@H]3O[C@H]1C[C@H](N)[C@H](O)[C@H](C)O1 | Caco-2 | MTT | 24 h | 12.3
CS(=O)(=O)c1ccc(-n2cc(/C=N/N=c3\[nH]c(-c4ccc([N+](=O)[O-])cc4)cs3)c(-c3ccc([N+](=O)[O-])cc3)n2)cc1 | F180 | MTT | 48 h | 70.6

SMILES | cell line | assay | setting | IC50 [µM]
COc1cc2c(Oc3ccc(NC(=O)C4(C(=O)Nc5ccc(F)cc5)CC4)cc3F)ccnc2cc1OCCCN1CCOCC1 | RD | – | 72 h | 0.22
CCCCCC/N=C1\c2cc(C(N)=O)nc3c(N)c(Cl)c(N)c(c23)N1C | HCC44 | – | – | 1.1
O=C(O)CCCc1ccccc1 | LoVo | MTT | 72 h | > 50
Cn1nnc2c(-c3ccccc3)ncn2c1=O | U-118-MG | resazurin | 7 days | 3
CC(C)c1cc(C(=O)N2Cc3ccccc3C2)c(O)c2[nH]nnc12 | UMUC3 | ATP luminescence | 72 h | > 100
COc1ccc(/C=C/C(=O)/C=C/c2cn(-c3ccccc3)nc2-c2ccccc2)cc1O | LLC-PK1 | MTT | 72 h | 8.39
COc1ccc(-c2nn(-c3ccc(S(C)(=O)=O)cc3)cc2/C=N/N=c2\[nH]c(-c3ccc(Br)cc3)cs2)cc1 | F180 | MTT | 48 h | 59.6
C[C@]12CC[C@H](O)CC1=CC[C@@H]1[C@@H]2CC[C@]2(C)C(n3cnc4ccccc43)=CC[C@@H]12 | LAPC4 | MTT | 7 days | 4
O=c1c(O)c(-c2ccc(O)c(O)c2)oc2cc(O)cc(O)c12 | RD | WST-1 | 48 h | 29.8
CS(=O)(=O)c1ccc(-n2cc(/C=N/N=c3\[nH]c(-c4ccc(Br)cc4)cs3)c(-c3ccc(Br)cc3)n2)cc1 | F180 | MTT | 48 h | 59.8
CC(=O)O[C@H]1C(=O)[C@@]2(C)[C@H]([C@H](OC(=O)c3ccccc3)[C@]3(O)C[C@H](OC(=O)[C@H](O)[C@@H](NC(=O)c4ccccc4)c4ccccc4)C(C)=C1C3(C)C)[C@]1(OC(C)=O)CO[C@@H]1C[C@@H]2O | A2780 | fluorescence | 72 h | 0.00026
CC(C)c1cc(C(=O)N2Cc3ccccc3C2)c(O)c2c1CCCC2=O | UMUC3 | ATP luminescence | 72 h | > 100
COc1cc(/C=C/C(=O)/C=C/c2c(C)nn(-c3ccccc3)c2Cl)ccc1O | LLC-PK1 | MTT | 72 h | 9.56
CC1(C)CC[C@]2(C)CC[C@]3(C)C(=CC[C@@H]4[C@@]5(C)CC[C@H](O)C(C)(C)[C@@H]5CC[C@]43C)[C@@H]2C1 | RD | WST-1 | 48 h | 93.7
O=C(Nc1ccc(Cl)cc1)c1ccc([N+](=O)[O-])o1 | NCI-H1650 | resazurin | 96 h | 0.38
O=c1cc(-c2ccc(O)c(O)c2)oc2cc(O)cc(O)c12 | RD | WST-1 | 48 h | 16
CC1Cc2c(O)c(C(=O)N3Cc4ccccc4C3)cc(C(C)C)c2C1=O (centres unmarked) | UMUC3 | ATP luminescence | 72 h | 70.4
COc1cccc2c1C(=O)c1c(O)c3c(c(O)c1C2=O)C[C@@](O)(C(=O)CO)C[C@@H]3O[C@H]1C[C@H](N)[C@H](O)[C@H](C)O1 | F180 | MTT | 48 h | 9.39
CNC(=O)c1ccc(N2C(=S)N(c3cnc(C#N)c(C(F)(F)F)c3)C(=O)C23CCC3)cc1F | LAPC4 | ATP luminescence | 6 days | 1.1
CC(C)c1cc(C(=O)N2Cc3ccccc3C2)c(O)c2c1CC=C2 | UMUC3 | ATP luminescence | 72 h | 51.3
CC(C)Cc1ccc(-c2nn(-c3ccc(S(C)(=O)=O)cc3)cc2/C=N/N=c2\[nH]c(-c3ccc(Br)cc3)cs2)cc1 | F180 | MTT | 48 h | 73.7
COc1cc(Nc2nccc(-c3cnn4nc(OC)ccc34)n2)cc(C(F)(F)F)c1 | U-118-MG | ATP luminescence | – | 0.12
CC(C)c1cc(C(=O)N2Cc3ccccc3C2)c(O)c2c1C(=O)C(F)(F)C2 | UMUC3 | ATP luminescence | 72 h | > 100
